Tests used:
other kallikreins = assay: Protease panel assay; type: biochemical, human; conditions: up to 10 μM
Procedure, shortened: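 Human kallikreins in a 23-protease panel run by a contract lab, with enzyme conditions tabulated in the supplement. […] Fluorogenic AMC peptide substrates; fluorescence increase followed as a time course. The initial linear slope (signal/min) was used to derive IC50.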

HNE = molecular target: T1, HNE (Homo sapiens, UniProt P08246); assay: In vitro HNE enzyme assay with pNa substrate; type: biochemical
T1 sequence (P08246 30-267): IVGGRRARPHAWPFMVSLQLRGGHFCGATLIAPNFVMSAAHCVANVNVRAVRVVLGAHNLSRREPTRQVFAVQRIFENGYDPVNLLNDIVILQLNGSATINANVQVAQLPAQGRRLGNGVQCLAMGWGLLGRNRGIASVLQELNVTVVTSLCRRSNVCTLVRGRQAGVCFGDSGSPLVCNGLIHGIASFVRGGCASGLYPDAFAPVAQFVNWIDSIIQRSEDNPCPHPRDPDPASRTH

Q: `C/C=C1\NC(=O)[C@@H](NC(=O)[C@@H](NC(=O)[C@H](C)NC(=O)C/C(C)=C/Cl)[C@@H](C)CC)[C@@H](C)OC(=O)[C@H](C(C)C)NC(=O)[C@H](Cc2ccc(O)cc2)N(C)C(=O)[C@H](Cc2ccccc2)N2C(=O)[C@H](CC[C@H]2O)NC1=O` [Tutuilamide A] was tested. Which “effect on other kallikreins (selectivity profiling)” value (other kallikreins) did it give?
A: The value was “without affecting”.

Q: What about the “fold less active than lyngbyastatin 7 against HNE” value (HNE) of the same compound?
A: Its value is 1.5 fold.
